From ChEMBL document CHEMBL4808166, “Exploring the Chemistry of Alkaloids from Malaysian Mitragyna speciosa (Kratom) and the Role of Oxindoles on Human Opioid Receptors” (J Nat Prod, 2021)
pKi: −log10 of the molar value. Activity calls are given as the source filed them.

Tests used:
[1] = target: Delta-type opioid receptor (Homo sapiens) (UniProt P41143); test: Displacement of [3H]DADLE from human recombinant delta opioid receptor expressed in Chem-1 (RBL) cells at 100 nM incubated for 60 mins by radiometric scintillation analysis; type: cell-based
Sequence of Delta-type opioid receptor (Homo sapiens) (P41143 whole entry): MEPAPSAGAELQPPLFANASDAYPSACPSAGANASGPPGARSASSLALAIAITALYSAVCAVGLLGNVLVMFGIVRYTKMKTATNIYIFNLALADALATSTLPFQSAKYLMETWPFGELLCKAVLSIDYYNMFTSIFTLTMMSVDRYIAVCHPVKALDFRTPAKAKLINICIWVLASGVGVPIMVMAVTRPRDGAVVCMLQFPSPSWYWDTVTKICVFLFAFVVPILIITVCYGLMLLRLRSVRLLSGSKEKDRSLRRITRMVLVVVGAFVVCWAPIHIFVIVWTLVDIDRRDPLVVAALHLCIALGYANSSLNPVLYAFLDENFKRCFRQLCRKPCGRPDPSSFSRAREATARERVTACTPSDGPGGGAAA
In short: (§1)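 δ receptor: membranes of human recombinant Chem-1 (RBL) cells with [3H]DADLE 0.5 nM. Nonspecific binding defined with 10 μM naltrexone. Incubated 60 min at room temperature. Test concentrations 0.1 and 10 μM. Bound ligand collected by rapid vacuum filtration on glass fiber filters, followed by ice-cold buffer rinses. Read-out is percent displacement.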

[2] = target: Delta-type opioid receptor (Homo sapiens) (UniProt P41143); test: Displacement of [3H]DADLE from human recombinant delta opioid receptor expressed in Chem-1 (RBL) cells at 10000 nM incubated for 60 mins by radiometric scintillation analysis; type: cell-based; in short: as §1
[3] = target: Kappa-type opioid receptor (Homo sapiens) (UniProt P41145); test: Displacement of [3H]U69593 from human recombinant kappa opioid receptor expressed in Chem-1 (RBL) cells at 100 nM incubated for 60 mins by radiometric scintillation analysis; type: cell-based
Sequence of Kappa-type opioid receptor (Homo sapiens) (P41145 whole entry): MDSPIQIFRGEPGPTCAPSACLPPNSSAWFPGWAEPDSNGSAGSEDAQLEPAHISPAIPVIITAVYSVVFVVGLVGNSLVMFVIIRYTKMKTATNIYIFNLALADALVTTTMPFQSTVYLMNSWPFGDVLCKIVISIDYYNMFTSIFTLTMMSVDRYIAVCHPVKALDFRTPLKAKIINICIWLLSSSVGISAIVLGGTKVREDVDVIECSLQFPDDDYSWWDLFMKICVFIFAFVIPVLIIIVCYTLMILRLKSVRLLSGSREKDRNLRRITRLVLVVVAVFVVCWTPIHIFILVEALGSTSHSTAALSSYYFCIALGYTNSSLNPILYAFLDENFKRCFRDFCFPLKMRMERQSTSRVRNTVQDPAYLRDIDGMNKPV
In short: (§2)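 κ receptor: human recombinant RBL cell membranes with [3H]U69,593 0.5 nM. Nonspecific binding defined with 10 μM naloxone. Incubated 60 min at room temperature. Screened at 0.1 and 10 μM. Bound fraction separated by vacuum filtration on glass fiber filters with ice-cold buffer washes. Read-out is percent displacement.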

[4] = target: Kappa-type opioid receptor (Homo sapiens) (UniProt P41145); test: Displacement of [3H]U69593 from human recombinant kappa opioid receptor expressed in Chem-1 (RBL) cells at 10000 nM incubated for 60 mins by radiometric scintillation analysis; type: cell-based; in short: as §2
Mu-type opioid receptor [5] = target: T1, Mu-type opioid receptor (Homo sapiens, UniProt P35372); test: Displacement of [3H]DAMGO from human recombinant mu opioid receptor expressed in HEK293 cells at 100 nM incubated for 120 mins by radiometric scintillation analysis; type: cell-based
T1 sequence (P35372 whole entry): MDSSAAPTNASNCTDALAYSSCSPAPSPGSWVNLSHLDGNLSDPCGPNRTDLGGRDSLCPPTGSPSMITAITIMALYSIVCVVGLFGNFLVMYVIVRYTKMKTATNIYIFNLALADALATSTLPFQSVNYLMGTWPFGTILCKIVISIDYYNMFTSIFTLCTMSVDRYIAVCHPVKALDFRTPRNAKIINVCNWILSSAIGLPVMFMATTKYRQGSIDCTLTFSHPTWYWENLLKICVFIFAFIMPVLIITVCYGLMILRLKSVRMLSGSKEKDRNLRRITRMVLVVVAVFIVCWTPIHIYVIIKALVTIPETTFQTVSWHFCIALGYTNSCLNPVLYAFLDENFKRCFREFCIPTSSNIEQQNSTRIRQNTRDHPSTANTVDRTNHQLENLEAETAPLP
In short: (§3)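 Nonspecific binding defined with 10 μM naloxone. Incubation 120 min at room temperature. Compounds at 0.1 and 10 μM. Rapid vacuum filtration through presoaked glass fiber filters, rinsed with ice-cold buffer. Read-out is percent displacement.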

Mu-type opioid receptor [6] = target: T1, Mu-type opioid receptor; test: Displacement of [3H]DAMGO from human recombinant mu opioid receptor expressed in HEK293 cells at 10000 nM incubated for 120 mins by radiometric scintillation analysis; type: cell-based; in short: as §3
Mu-type opioid receptor [7] = target: T1, Mu-type opioid receptor; test: biochemical; type: cell-based, HEK293
Rattus norvegicus [8] = test: Antinociceptive activity in iv dosed Sprague-Dawley rat assessed as hot plate latency compound administered as cumulative dose at 5 mins intervals by Hot-plate test; type: functional
In short: (§4)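 Adult female and male Sprague-Dawley rats (10 weeks, n = 6, three per sex) with right external jugular vein catheter. Vehicle 5% Tween 80 + 5% propylene glycol in sterile water, 1.0 mL/kg i.v. After baseline, vehicle then ascending cumulative doses every 5 min, then naltrexone 0.1 mg/kg i.v. Plate at 52 °C, 60 s cutoff.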

Rattus norvegicus [9] = test: Antinociceptive activity in iv dosed Sprague-Dawley rat assessed as hot plate latency compound administered as cumulative dose at 5 mins intervals in presence of naltrexone by Hot-plate test; type: functional, organism-based
In short: as §4, with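 “cutoff. Latency converted to %MPE; ED50 (95% CI) by linear regression.” for “cutoff.”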

Row | SMILES | Activity [1] [%] | Activity [2] [%] | Activity [3] [%] | Activity [4] [%] | Activity (Mu-type opioid receptor [5]) [%] | Activity (Mu-type opioid receptor [6]) [%] | pKi (Mu-type opioid receptor [7]) | ED50 (Rattus norvegicus [8]) [mg/kg] | Activity (Rattus norvegicus [9])
1 | CC[C@@H]1CN2CC[C@@]3(C(=O)Nc4ccccc43)[C@@H]2C[C@@H]1/C(=C\OC)C(=O)OC [CORYNOXINE] | -3.9 | 73.8 | 3.8 | 75.3 | 80.1 | 97.8 | 7.79 | 6.75 | –
2 | CC[C@@H]1CN2CC[C@@]3(C(=O)Nc4cccc(O)c43)[C@H]2C[C@@H]1/C(=C\OC)C(=O)OC | 0 | 27.1 | 0.1 | 37.3 | 13.1 | 83.3 | 6.10 | – | –
3 | O=C1CC[C@@]2(O)[C@H]3Cc4ccc(O)c5c4[C@@]2(CCN3CC2CC2)[C@H]1O5 | – | – | – | – | – | – | – | – | inactive
4 | CC[C@@H]1CN2CC[C@]3(C(=O)Nc4cccc(OC)c43)[C@@H]2C[C@@H]1/C(=C\OC)C(=O)OC | 10.4 | 87.1 | 5 | 23 | 7.3 | 66.5 | 5.77 | – | –
5 | CC[C@@H]1CN2CC[C@]3(C(=O)Nc4ccccc43)[C@@H]2C[C@@H]1/C(=C\OC)C(=O)OC [CORYNOXINE B] | -4.4 | 65.5 | 4.5 | 51.8 | 45.4 | 94.4 | 6.96 | – | –
6 | CC[C@@H]1C[N+]2([O-])CCc3c([nH]c4cccc(OC)c34)[C@H]2C[C@@H]1/C(=C\OC)C(=O)OC (stereo partly drawn) | 5.1 | 53.5 | 6.6 | 80.9 | 10.5 | 84.6 | 6.26 | – | –
7 | C=C[C@H]1CN2CCc3c([nH]c4cccc(OC)c34)[C@@H]2C[C@@H]1/C(=C\OC)C(=O)OC | – | – | – | – | – | – | 6.39 | – | –
